# Screening results as filed in PubChem BioAssay.
# Apaf1 inhib: inhibitors of human Apaf-1 apoptosome, primary screen, biochemical, DEVD-Rh110 fluorescence, uHTS; reconstituted apoptosome caspase-3 activity; inhibition, % at 20 µM; 330,000 compounds, 0.71% hits; AID 489030, 2010; active means inhibition of at least 40% at 20 µM;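 further: plate controls were DMSO wells for no effect and DEVD-CHO caspase inhibitor wells for full effect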
#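 Material: reconstituted apoptosome with Apaf-1, cytochrome c, caspase-9, procaspase-3, dATP. Technique: Rh110 fluorescence intensity. Buffer or medium: pH 7.5 Hepes buffer with CHAPS, BSA, DTT. Times: 30 min plus 50 min, RT.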
# CTSL1 counter: Fasciola hepatica cathepsin L1 inhibitors, primary screen, counter-screen for PFM18AAP inhibitor project, biochemical, QFRET, fluorogenic peptide substrate; inhibition, % at 5.96 µM; 300,000 compounds, 0.49% hits; recombinant F. hepatica cathepsin L1, Z-Leu-Arg-MCA fluorescence;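 active means inhibition above the mean of all tested compounds plus 3 SD, set per screening campaign, cut at about 17% in these data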;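 further: 0% = plate median of test compound wells and 100% = 1 µM Z-Phe-Ala-diazomethylketone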
# GSTO1 inh: inhibitors of recombinant GSTO1, primary screen, counter-screen for RBBP9 inhibitor project, biochemical, fluorescence polarization; inhibition, % at 5.96 µM; activity-based probe fluorescence polarization; AID 1974, 2009; 300,000 compounds, 1.1% hits; Glutathione S-transferase omega-1 (Homo sapiens), P78417;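 active means inhibition above the campaign mean inhibition plus 3 SD, cut at about 35% in these data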;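 further: 0% = GSTO1-1 with DMSO and 100% = wells lacking GSTO1-1 enzyme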
# PAD4 inh: human PAD4 inhibitors, primary screen, biochemical, fluorescence polarization, 1536-well format; Protein-arginine deiminase type-4 (Homo sapiens), Q9UM07; AID 485272, 2010; recombinant PAD4, RCA probe fluorescence polarization; inhibition, % at 6.36 µM; 330,000 compounds, 0.41% hits;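 active means percent inhibition above a cutoff equal to the mean of all tested compounds plus 3 SD, cut at about 15% in these data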;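 further: 0% = PAD4 with RCA probe and DMSO and 100% = probe without PAD4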
# Target sequence (Q9UM07 whole entry, looked up): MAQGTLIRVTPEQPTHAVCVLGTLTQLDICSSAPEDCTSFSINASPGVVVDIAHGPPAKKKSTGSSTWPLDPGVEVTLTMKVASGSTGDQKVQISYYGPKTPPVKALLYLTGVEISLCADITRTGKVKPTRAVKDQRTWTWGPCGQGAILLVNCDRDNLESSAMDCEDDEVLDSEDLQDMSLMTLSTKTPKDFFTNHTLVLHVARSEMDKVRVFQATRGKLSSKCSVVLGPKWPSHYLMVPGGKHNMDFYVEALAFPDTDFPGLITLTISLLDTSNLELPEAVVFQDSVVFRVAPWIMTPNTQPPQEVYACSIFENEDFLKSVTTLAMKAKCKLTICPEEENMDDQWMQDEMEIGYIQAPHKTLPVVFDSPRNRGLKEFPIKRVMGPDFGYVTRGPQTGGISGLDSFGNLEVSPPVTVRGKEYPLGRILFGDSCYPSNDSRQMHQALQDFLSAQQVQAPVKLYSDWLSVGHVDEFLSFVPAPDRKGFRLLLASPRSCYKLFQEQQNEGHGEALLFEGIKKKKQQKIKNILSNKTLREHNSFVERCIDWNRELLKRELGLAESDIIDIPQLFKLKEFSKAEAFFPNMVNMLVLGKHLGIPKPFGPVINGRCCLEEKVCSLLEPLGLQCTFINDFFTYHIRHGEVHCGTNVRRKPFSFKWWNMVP
# TDP2 inh: human TDP2 enzyme inhibitors, primary screen, biochemical, epi absorbance, recombinant enzyme; Tyrosyl-DNA phosphodiesterase 2 (Homo sapiens), O95551; T5PNP hydrolysis, p-nitrophenol absorbance 415 nm; inhibition, % at 12.8 µM; 370,000 compounds, 0.34% hits; AID 720702, 2013;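 active means inhibition above the mean of all tested compounds plus 3 SD, set per campaign, cut at about 25% in these data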;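 further: 0% = DMSO with enzyme and 100% = buffer with substrate but no TDP2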
#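 Evaluation: % inhibition relative to enzyme-containing and enzyme-free wells. Material: recombinant human TDP2. Benchmarks: enzyme-free and DMSO wells. Timing: enzyme reaction with compound for 2 h at 37 °C. Compound dosing: 12.8 µM only. Measured by: p-Nitrophenol epi absorbance. Reagent: T5PNP substrate at 5 mM, a TopII-DNA adduct mimic. Replication: single well per compound.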
# Apaf-1 inh conf2: Apaf-1 inhibitors, single-dose retest, confirmation, biochemical, fluorescence, DEVD-Rh110, 20 µM. shares compounds with Apaf1 inhib. reconstituted apoptosome, caspase-3 DEVD-Rh110 fluorescence. inhibition, % at 20 µM. 1,800 compounds, 25% hits. AID 504614, 2011;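 active means mean inhibition of at least 40% at 20 µM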;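 further: plate controls were DMSO wells for no effect and DEVD-CHO caspase inhibitor control wells for full effect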
# Rh110 quench: Rh110 fluorescence interference by putative Apaf-1 inhibitors, confirmation, artefact control for Apaf-1 inhibitor project, biochemical, 20 µM | shares compounds with Apaf1 inhib | quenched caspase reaction | activation (fluorescence interference), % at 20 µM | 1,800 tested, under 10 active | AID 504615, 2011;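 active means signal rise of 40% or more at 20 µM, treated as a fluorescence artifact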
# Apaf1 inh interf: fluorescence interference of Apaf-1 inhibitor hits, dose response, artefact control for Apaf-1 inhibitor project; 460 tested, under 10 active; fluorescence interference counterscreen, Apaf-1 assay format; shares compounds with Apaf1 inhib; AID 588538, 2011; IC50, µM; call rule not given here
# * marks the source's active call; other numbers are inactive results; . = no result given; ! = not active in a repeat. In the library only some 1.8% were active in any assay of this set; here they are far more common.
SMILES,Apaf1 inhib,CTSL1 counter,GSTO1 inh,PAD4 inh,TDP2 inh,Apaf-1 inh conf2,Rh110 quench,others
CC[C@@H](C)[C@@H]1CN([C@@H](C)CN2CCC[C@H]2CN2C(N)=NC[C@@H]2Cc2ccccc2)C(=N)N1CCCC1CCCC1,61.6*,.,.,7.8,-5.0,2.2,-1.6,
COc1cccc(CN(C)C(=O)c2ccc(OCC(=O)Nc3cccc(C(F)(F)F)c3)c(OC)c2)c1,25.1,7.7,-10.9,0.9,-5.2,.,.,
Cc1cc2cc(CNC(=O)Nc3ccc(Cl)c(Cl)c3)ccc2n1C,62.3*,-2.7,-5.5,-1.9,-6.8,7.9,-0.8,
CSc1cccc(NC(=S)NN/C(=N/S(=O)(=O)c2ccccc2)N2CCCC2)c1,.,.,.,.,1.8,.,.,
CCN(CC(=O)Nc1c(F)cccc1F)C(=O)Cc1ccsc1,52.3*,.,.,-0.1,7.5,41.5*,8.7,Apaf1 inh interf=>100
COc1ccc(-c2cc(-c3ccc(F)cc3)nc(N3CCN(C)CC3)n2)cc1,65.3*,3.3,1.8,-4.3,-6.8,6.5,8.9,
CCCCCc1cc(=O)oc2c(C(CCN3CCCC(C)C3)c3cc(OC)c(OC)c(OC)c3)c(OC)cc(OC)c12 (stereo not given),60.4*,-0.5,-4.9,-7.8,.,18.4,6.8,
Cc1ccccc1NC(=S)Nc1cccc2cnccc12,90.9*,1.8,3.5,-5.9,16.6,9.3,1.5,
C#CCNC(=O)C[C@@H]1C(=O)N2CCCC3=C2[C@@]1(C(=O)OC)CCCC3,.,.,.,.,9.3,.,.,
COc1cc2sc3cc(NCC[C@@H]4CCCN4C)ccc3c(=O)c2cc1OC,54.5*,.,.,-3.9,1.8,23.5,14.0,
CCCn1nc(C(=O)Nc2ccc(-n3cnnn3)cc2)c2ccccc2c1=O,70.6*,.,.,.,-1.4,8.2,5.2,
CSc1ccc(CN(C)CC(=O)Nc2ccc(NC(C)=O)cc2)cc1,-15.0,2.6,3.8,1.1,-0.3,.,.,
COc1ccc(CN2C(=O)Cc3c2nc(N)c2c(N)nc(N4CCOCC4)c(C#N)c32)cc1,86.4*,2.6,10.1,-6.3,0.0,25.1,21.6,
O=C(NCc1ccccc1)c1ccc2nccnc2c1,-3.0,8.0,-2.0,-2.4,3.5,.,.,
COc1cccc2c1C(=O)c1ccc3ccccc3c1C2=O,72.2*,0.9,10.5,-2.8,.,9.4,4.5,
c1ccc(-c2cn3nc4c(nc3n2)CCCC4)cc1,57.3*,3.4,11.3,-4.1,3.4,27.1,4.1,
Cn1c(N)c(C(=O)COc2ccc(Cl)cc2Cl)c(=O)n(C)c1=O,-4.5,6.8,-3.5,-3.8,9.2,.,.,
Cc1cccc(OC[C@@H](O)CN2CCC(C(O)(c3ccccc3)c3ccccc3)CC2)c1,.,.,.,.,-1.9,.,.,
Cc1ccccc1S(=O)Cc1ccc(C(=O)N2CCN(C3CCCCC3)CC2)o1 (stereo not given),.,.,.,.,4.7,.,.,
COc1cccc2sc3ccc(NCCC4CCCN4C)cc3c(=O)c12 (stereo not given),23.9,0.1,-1.9,1.6,3.2,.,.,
CCN(CC)CCNC(=O)c1ccc(NC(=O)c2cn(-c3ccc(F)cc3)nc2-c2cccc(OC)c2)cc1,45.1*,-5.9,-13.6,-9.2,-15.1,22.2,7.3,
COc1ccc([C@@]23CCN=C2c2[nH]c4ccccc4c2CCN3)c(N)c1,.,.,.,.,-3.5,.,.,
CCCCCCCCCCCCCCCCn1cc[n+](C)c1,79.9*,6.8,9.7,-2.0,3.2,43.8*,13.9,Apaf1 inh interf=>100
COc1ccccc1C(=O)Nc1ccc(Oc2nnc(-c3ccc(C)cc3)c3ccccc23)cc1,40.1*,0.6,-17.8,2.0,10.6,8.1,6.5,
Cc1ccc(C(=O)c2c(C)oc3c2C(=O)C(=O)c2ccccc2-3)cc1,88.4*,-5.6,30.7,-13.2,.,73.4*,5.0,Apaf1 inh interf=>100
SMILES,Apaf1 inhib,CTSL1 counter,GSTO1 inh,PAD4 inh,TDP2 inh,Apaf-1 inh conf2,Rh110 quench,others
Cc1ccccc1OCCNc1cc(N2CC(C)NC(C)C2)ccc1[N+](=O)[O-] (stereo not given),56.5*,0.5,-3.1,3.6,-4.9,23.5,8.6,
COCCCNC(=O)c1c(N)n(-c2ccccc2)c2nc3ccccc3nc12,83.6*,1.7,16.9,-13.4,0.1,29.2,10.3,
CCCC1CCC(C2=N/C(=C\c3ccc(OC)c(OC)c3)C(=O)O2)CC1 (stereo not given),13.4,2.9,-2.3,0.4,-2.8,.,.,
C[C@H]1CN([C@@H](C)CO)C(=O)Cc2cc(NC(=O)CCC(F)(F)F)ccc2O[C@H]1CN(C)Cc1ccc(-c2ccccc2)cc1,40.8*,.,.,-0.9,-8.2,22.6,-6.4,
CC(=O)N1CCN(C(=S)Nc2ccc(SC(F)F)cc2)CC1,96.0*,-0.2,3.3,-0.5,0.2,14.4,10.6,
Cc1ccc(C)c(S(=O)(=O)Nc2ccc(O)c(C(=O)O)c2)c1,-4.6,-3.7,3.4,0.3,0.4,.,.,
COc1cc2cc(NC(C)=O)cc(NCc3ccccc3)c2cc1OC,87.6*,.,.,.,6.2,40.0,0.1,Apaf1 inh interf=>100
CC1(c2nnnn2-c2ccc(F)cc2)CCCC(=O)N1CCc1c[nH]c2ccccc12 (stereo not given),.,.,.,.,-4.7,.,.,
O=[N+]([O-])c1cc(Cl)cc(/C=N/Nc2nc3ccccc3s2)c1O,2.9,1.1,14.5,-3.8,0.2,.,.,
O=c1cc(-c2ccccc2)oc2cc(O)c(O)c(O)c12,8.0,.,.,-8.1,7.5,.,.,
COc1ccc(-c2cc(C(F)(F)F)nc(N3CCOCC3)n2)cc1,8.6,-0.4,-4.4,-2.2,14.4,.,.,
S=c1[nH]nc(COc2ccccc2)n1/N=C/c1ccncc1,-10.5,1.2,1.3,-5.0,1.6,.,.,
O=C(Cc1cc(=O)[nH][nH]1)N/N=C/c1cccc(Cl)c1Cl,47.5*!,0.1,35.5*!,-9.6,-5.4,11.1,3.4,
